From article PMC3172397 (Journal of colloid and interface science, 2011)
pKd: −log10 of the molar value.

How the values were obtained:
Test in all cases: intrinsic Trp fluorescence titration, Scatchard analysis
Type in all cases: binding
[1] = molecular target: Bovine Serum albumin (BSA) (Bos taurus, UniProt P02769)
Method in brief: (§1)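 Trp fluorescence read with 295 nm excitation and 335–360 nm emission. Fraction bound was taken from intensity relative to unbound and saturated protein. K was taken from the slope of linear Scatchard (ν/c vs ν) segments.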

ovalbumin (OVA) = molecular target: T1, ovalbumin (OVA) (Gallus gallus, UniProt P01012)
T1 sequence (P01012 2-386): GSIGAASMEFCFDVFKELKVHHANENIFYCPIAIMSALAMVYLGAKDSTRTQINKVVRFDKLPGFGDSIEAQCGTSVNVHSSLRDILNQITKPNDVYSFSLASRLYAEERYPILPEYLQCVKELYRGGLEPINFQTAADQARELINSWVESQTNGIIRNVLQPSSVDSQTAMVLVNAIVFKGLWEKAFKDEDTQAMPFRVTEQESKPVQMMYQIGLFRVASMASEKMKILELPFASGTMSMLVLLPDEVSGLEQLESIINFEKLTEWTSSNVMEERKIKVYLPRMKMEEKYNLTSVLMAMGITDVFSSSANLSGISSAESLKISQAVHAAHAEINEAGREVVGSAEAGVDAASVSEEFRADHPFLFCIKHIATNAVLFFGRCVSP
Method in brief: as §1

[2] = molecular target: α-chymotrypsinogen A (aCHY) (Bos taurus, UniProt P00766)
Method in brief: as §1

Sequence of Bovine Serum albumin (BSA) (P02769 25-607): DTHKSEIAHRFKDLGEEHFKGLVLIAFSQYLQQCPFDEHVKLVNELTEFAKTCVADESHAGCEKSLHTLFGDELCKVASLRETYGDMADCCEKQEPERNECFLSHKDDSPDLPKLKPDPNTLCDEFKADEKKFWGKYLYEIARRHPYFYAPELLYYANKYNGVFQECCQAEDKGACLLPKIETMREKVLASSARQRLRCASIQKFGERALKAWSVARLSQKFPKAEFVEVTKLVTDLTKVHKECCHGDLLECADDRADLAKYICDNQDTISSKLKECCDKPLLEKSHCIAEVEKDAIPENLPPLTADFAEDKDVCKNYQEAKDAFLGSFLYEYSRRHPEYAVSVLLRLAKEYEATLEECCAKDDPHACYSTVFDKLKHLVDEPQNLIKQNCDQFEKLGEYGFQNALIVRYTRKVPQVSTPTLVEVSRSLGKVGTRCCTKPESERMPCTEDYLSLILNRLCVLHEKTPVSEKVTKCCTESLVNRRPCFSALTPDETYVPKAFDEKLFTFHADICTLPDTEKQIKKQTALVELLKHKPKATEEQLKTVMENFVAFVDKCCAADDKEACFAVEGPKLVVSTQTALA

Row | pKd [1] | pKd (ovalbumin (OVA)) | pKd [2] | SMILES
1 | 4.65 | 4.93 | 3.34 | CCCCCCCCCCCCOS(=O)(=O)O [SDS]
2 |  |  | 3.30 | C=CCCCCCCCCCOS(=O)(=O)O [SUS]
